Here are results for 38 compounds from ChEMBL document CHEMBL1148594, “Novel 4-oxo-1,4-dihydroquinoline-3-carboxamide derivatives as new CB2 cannabinoid receptors agonists: synthesis, pharmacological properties and molecular modeling” (J Med Chem, 2006).

pEC50, pKi: −log10 of the molar value.

The target of assay [1] is T1, Cannabinoid receptor 1 (Homo sapiens, UniProt P21554). Description: Displacement of [3H]SR-141716A from human CB1 receptor at 10 uM. Put shortly: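 Single-concentration screen at 10 µM on membranes of CHO cells stably expressing human CB1 (40 µg) against 1 nM [3H]-SR-141716A, 1 h at 30 °C, pH 7.4 Tris/MgCl2/EDTA/0.5% BSA. HU-210 10 µM for nonspecific binding. Reported as percent displacement. At least four experiments in duplicate.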
(Loss of bound radioactivity is the signal in a displacement assay; it reports binding, not function.)

Assay [2] has as its target T2, Cannabinoid receptor 2 (Homo sapiens, UniProt P34972). Description: Effect on human CB2 receptor stimulation by [35S]GTP-gamma-S binding at 10 uM (basal value set at 100%). The assay is classed as functional. In a few lines: (§1)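 CHO-hCB2 membranes (40 µg) at 30 °C for 1 h in pH 7.4 Tris/MgCl2/EDTA/100 mM NaCl/0.1% BSA with 20 µM GDP. Started by 0.05 nM [35S]-GTPγS (final). Nonspecific binding with 100 µM Gpp(NH)p. Stopped with ice-cold buffer, filtered on GF/B, counted. EC50 by nonlinear regression. Single-point tests at 10 µM, three experiments in duplicate, one-way ANOVA with Dunnett test.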
(In general: GTPγS is a poorly hydrolysed GTP analogue; its binding reports G protein activation.)

Assay [3] has as its target T2, Cannabinoid receptor 2. Description: Displacement of [3H]CP-55940 from human CB2 receptor at 10 uM. In a few lines:
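Single-concentration screen at 10 µM on CHO-hCB2 membranes (40 µg) against 1 nM [3H]-CP-55,940, 1 h at 30 °C, pH 7.4 Tris/MgCl2/EDTA/0.5% BSA. HU-210 10 µM defines nonspecific binding. Filtered, counted, reported as percent specific radioligand displacement. At least four experiments in duplicate, mean ± SEM.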

The target of assay [4] is T2, Cannabinoid receptor 2. Description: Displacement of [3H]CP-55940 from human CB2 receptor.
In assay [5] the target is T2, Cannabinoid receptor 2. Description: Effect on [35S]GTP-gamma-S binding to human CB2 receptor. The assay is classed as functional. In a few lines:
as §1

For assay [6], the target named is T1, Cannabinoid receptor 1.
In assay [7] the target is Cannabinoid receptor (Homo sapiens) (UniProt P34972+P21554). Description: Selectivity ratio of human CB2 receptor versus human CB1 receptor in human. The assay is classed as protein assay. In a few lines: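 Ratio of Ki values from [3H]-SR-141716A (hCB1) and [3H]-CP-55,940 (hCB2) competition binding on CHO cell membranes. Ki from IC50 by Cheng-Prusoff, given only when Ki was obtained at both receptors.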
Sequence of Cannabinoid receptor (Homo sapiens) (P21554 whole entry, looked up): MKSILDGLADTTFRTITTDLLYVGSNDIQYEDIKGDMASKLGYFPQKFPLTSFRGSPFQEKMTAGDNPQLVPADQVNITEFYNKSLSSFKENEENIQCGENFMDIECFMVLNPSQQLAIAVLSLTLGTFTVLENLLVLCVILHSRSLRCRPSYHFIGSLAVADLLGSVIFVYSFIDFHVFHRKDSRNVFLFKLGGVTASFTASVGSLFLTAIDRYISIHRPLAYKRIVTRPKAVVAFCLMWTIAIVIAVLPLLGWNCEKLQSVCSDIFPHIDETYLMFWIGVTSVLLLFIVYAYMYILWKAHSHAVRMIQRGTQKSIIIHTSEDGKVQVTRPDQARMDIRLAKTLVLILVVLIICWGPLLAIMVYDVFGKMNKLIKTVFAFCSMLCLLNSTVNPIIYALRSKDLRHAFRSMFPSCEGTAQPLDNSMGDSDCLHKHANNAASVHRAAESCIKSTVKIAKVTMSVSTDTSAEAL
Sequence of Cannabinoid receptor (Homo sapiens) (P34972 whole entry, looked up): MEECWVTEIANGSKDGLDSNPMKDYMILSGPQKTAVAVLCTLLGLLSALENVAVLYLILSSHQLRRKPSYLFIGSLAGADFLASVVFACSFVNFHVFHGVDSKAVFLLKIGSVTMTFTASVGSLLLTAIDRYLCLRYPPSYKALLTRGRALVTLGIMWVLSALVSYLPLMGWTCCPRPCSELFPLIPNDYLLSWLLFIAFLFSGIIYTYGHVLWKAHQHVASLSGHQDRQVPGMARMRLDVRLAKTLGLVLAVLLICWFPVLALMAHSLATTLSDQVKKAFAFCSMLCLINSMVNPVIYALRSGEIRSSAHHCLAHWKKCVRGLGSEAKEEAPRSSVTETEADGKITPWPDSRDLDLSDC

T2 sequence (P34972 whole entry): as the sequence (P34972 whole entry, looked up) above
T1 sequence (P21554 whole entry): as the sequence (P21554 whole entry, looked up) above

For the compound `CCCCCn1cc(C(=O)NC(C)c2ccc3ccccc3c2)c(=O)c2ccccc21` (racemic), the Activity in assay [1] was under 10%; in assay [2] it was 122%; in assay [3], 82.9%. In assay [4], the pKi is under 6.00.

Regarding `CCCCCn1cc(C(=O)Nc2ccc(-c3ccccc3)cc2)c(=O)c2ccccc21`, the Activity in assay [1] and in assay [3] was under 20% in each case.

For the compound `CC12CC3CC(C)(C1)CC(NC(=O)c1cn(Cc4ccccc4)c4ccccc4c1=O)(C3)C2`, the Activity was 32.5% in assay [1], 121% in assay [2] and 86.3% in assay [3]. The same compound showed a negative logarithm of the Ki (pKi) in assay [4] of 6.18.

With `CCCCCn1cc(C(=O)NCc2ccccc2)c(=O)c2ccccc21`, the Activity in assay [1] was found to be 50.5%; in assay [2], 129%; in assay [3], 66.7%. The compound also had a negative logarithm of the Ki (pKi) in assay [4] of under 6.00.

In the case of `CCCCCn1cc(C(=O)NCc2ccc(OC)cc2)c(=O)c2ccccc21`, the Activity in assay [1] was under 10%; in assay [3], 51.7%.

As for `CCCCCn1cc(C(=O)Nc2ccc3ccccc3c2)c(=O)c2ccccc21`, the Activity is under 10% in assay [1] and 63.9% in assay [3].

Regarding `CCCCCn1cc(C(=O)NCCc2ccc3c(c2)OCO3)c(=O)c2ccccc21`, the figures for the Activity in assay [1], in assay [2] and in assay [3] were 43.6%, 136% and 88.7%, respectively. This compound had a pKi in assay [4] of 6.37.

For `CCCCCCn1cc(C(=O)Nc2cccc3ccccc23)c(=O)c2ccccc21`, the Activity in assay [1] turned out to be 53.3%; in assay [2], 124%; in assay [3] it was 80%. Also, the pKi in assay [4] is 6.07.

As for `CCCCCn1cc(C(=O)NC2CCCc3ccccc32)c(=O)c2ccccc21` (racemic), the Activity in assay [1] worked out at 79.7%; in assay [2], 123%; in assay [3], 96.5%. In assay [5], this compound had a pEC50 of 6.80. For the same compound, in assay [5], the Emax amounted to 124%. In addition, the negative logarithm of the Ki (pKi) in assay [6] is 5.98; in assay [4], 7.22. Besides, in assay [7], the Selectivity ratio amounted to 17.

Turning to `CCCCCCn1cc(C(=O)NCc2ccccc2)c(=O)c2ccccc21`, the results for the Activity in assay [1] and in assay [3] were 37.4% and 54.6%, respectively.

In the case of `CCCCCn1cc(C(=O)Nc2ccc(OC)cc2)c(=O)c2ccccc21`, the Activity was under 20% in assay [1] and 60.1% in assay [3].

With `CCCCCn1cc(C(=O)NCCc2ccccc2)c(=O)c2ccccc21`, the Activity stood at 64.8% in assay [1], 136% in assay [2] and 98.2% in assay [3]. This compound also gave a pKi in assay [4] of 6.70.

Compound `CCCCCn1cc(C(=O)N[C@H](C)c2ccc3ccccc3c2)c(=O)c2ccccc21` gave an Activity in assay [2] of 122%. In addition, the pKi in assay [4] is 6.23.

On to `CCCCCn1cc(C(=O)NC23CC4CC(C)(CC(C)(C4)C2)C3)c(=O)c2ccccc21`, for which the figures for the Activity in assay [1], in assay [2] and in assay [3] were 54.6%, 131% and 95.6%, respectively. Moreover, the pEC50 in assay [5] is 7.85. Moreover, the Emax in assay [5] was 124%. For the same compound, in assay [4], the pKi is 7.80.

Consider `CCCCCn1cc(C(=O)N[C@H](C)c2cccc3ccccc23)c(=O)c2ccccc21`, for which, in assay [2], the Activity is 119%. Further, in assay [4], the pKi was 6.90.

On to `CCCCCn1cc(C(=O)Nc2ccc(C#N)cc2)c(=O)c2ccccc21`, for which the figures for the Activity in assay [1], in assay [2] and in assay [3] were 49.6%, 133% and 79.4%, respectively. In assay [4], this compound gave a pKi of 6.11.

With `CCCCCn1cc(C(=O)N[C@@H](C)c2ccc3ccccc3c2)c(=O)c2ccccc21`, the pKi in assay [4] was under 5.30.

In assay [5], `Cc1ccc(Cn2nc(C(=O)NC3C4(C)CCC(C4)C3(C)C)cc2-c2ccc(Cl)c(C)c2)cc1` (stereo not given) returned an Emax of 21.6%. In assay [2], the Activity was found to be 21.6%.

In the case of `CCCCCn1cc(C(=O)Nc2ccc(Cl)c(Cl)c2)c(=O)c2ccccc21`, the Activity is under 10% in assay [1], 116% in assay [2] and 68.1% in assay [3]. Besides, in assay [4], the pKi was under 6.00.

Take `CCCCCn1cc(C(=O)NCCCc2ccccc2)c(=O)c2ccccc21`: the Activity in assay [1] was found to be 32.8%; in assay [2], 134%; in assay [3] it was 85.5%. For the same compound, in assay [4], the pKi was under 6.00.

As for `CCCCCCC(C)(C)c1cc(O)c2c(c1)OC(C)(C)[C@@H]1CC=C(CO)C[C@@H]21`, in assay [5], the maximum response (Emax) was 135%. The compound further had an Activity in assay [2] of 135%.

As for `CCCCCn1cc(C(=O)NC2C3CC4CC(C3)CC2C4)c(=O)c2ccccc21` (stereo not given), the Activity turned out to be 37.8% in assay [1], 130% in assay [2] and 104% in assay [3]. Besides, in assay [5], the pEC50 was 7.61. This compound yielded an Emax in assay [5] of 126%. For the same compound, the pKi was 5.72 in assay [6] and 7.87 in assay [4]. In assay [7], the Selectivity ratio is 143.

Take `CCCCCn1cc(C(=O)NC23CC4CC(CC(C4)C2)C3)c(=O)c2ccccc21`: the Activity came to 59% in assay [1], 126% in assay [2] and 104% in assay [3]. In addition, the pKi in assay [4] was 7.79.

For `CCCCCn1cc(C(=O)Nc2cccc3ccccc23)c(=O)c2ccccc21`, the Activity is 65.9% in assay [1], 124% in assay [2] and 90.6% in assay [3]. Moreover, the pKi in assay [6] is 5.39; in assay [4], 6.43. For the same compound, the Selectivity ratio in assay [7] is 11.

For `CCCCCn1cc(C(=O)N[C@@H](C)c2cccc3ccccc23)c(=O)c2ccccc21`, the pKi in assay [4] was under 6.00.

As for `CCCCCn1cc(C(=O)N[C@@H](C)c2ccccc2)c(=O)c2ccccc21`, the pKi in assay [4] was 6.11.

With `CCCCCCn1cc(C(=O)Nc2ccc(OC)cc2)c(=O)c2ccccc21`, the Activity in assay [1] was under 10%; in assay [3], 28.2%.

For `CCCCCn1cc(C(=O)O)c(=O)c2ccccc21`, the Activity was under 20% in assay [1] and under 15% in assay [3].

In the case of `CCCCCn1cc(C(=O)N2CCOCC2)c(=O)c2ccccc21`, the Activity in assay [1] was under 10%; in assay [3], 36.5%.

For the compound `CCCCn1cc(C(=O)Nc2ccc(OC)cc2)c(=O)c2ccccc21`, the Activity in assay [1] was under 20%; in assay [3], 50.5%.

Turning to `CCCCCCC(C)(C)c1ccc([C@@H]2C[C@H](O)CC[C@H]2CCCO)c(O)c1`, the Emax in assay [5] is 146%. Besides, in assay [2], the Activity worked out at 146%.

In assay [5], `CCCCCn1cc(C(=O)N[C@H](C)c2ccccc2)c(=O)c2ccccc21` showed a pEC50 of 7.77 and an Emax of 129%. The same compound displayed an Activity in assay [2] of 124%. The same compound gave a negative-log Ki (pKi) in assay [6] of 5.94. Also, in assay [7], the Selectivity ratio was 31. The negative logarithm of the Ki (pKi) in assay [4] is 7.43.

For `CCCCn1cc(C(=O)NCc2ccccc2)c(=O)c2ccccc21`, the Activity in assay [1] was 33.6%; in assay [3] it was 44.9%.

Turning to `CCCC(C)(C)c1ccc2c(c1)OC(C)(C)[C@@H]1CC=C(C)C[C@@H]21`, in assay [5], the pEC50 is 6.84 and the maximum response (Emax) is 149%. This compound also registered an Activity in assay [2] of 148%. In assay [4], this compound showed a pKi of 7.69.

For `CCCCn1cc(C(=O)Nc2cccc3ccccc23)c(=O)c2ccccc21`, the Activity came out at 45.3% in assay [1], 132% in assay [2] and 85.4% in assay [3]. Moreover, the negative logarithm of the Ki (pKi) in assay [4] was 6.34.

For `CCCCCn1cc(C(=O)NC(C)c2ccccc2)c(=O)c2ccccc21` (racemic), the Activity in assay [1] was 68.3%; in assay [2], 130%; in assay [3], 101%. In assay [4], this compound had a pKi of 7.15.

In turn, `Cc1c(C(=O)c2cccc3ccccc23)c2cccc3c2n1[C@H](CN1CCOCC1)CO3` returned an Emax in assay [5] of 126%. Also, the Activity in assay [2] is 128%.

For the compound `CCCCCn1cc(C(=O)NC(C)c2cccc3ccccc23)c(=O)c2ccccc21` (racemic), the Activity in assay [1] came to 35.5%; in assay [2], 117%; in assay [3], 98.9%. The pKi in assay [4] is 6.76.

Broadly, the pKi is the negative decadic logarithm of the Ki, by convention in mol/L. A high value points to a low Ki. As a reminder, the pEC50 is the EC50 on a negative log10 scale, so that one unit is a factor of ten. One may read the Emax as the size of the effect at its maximum, as opposed to the concentration needed.
